Compound activity from PubChem.
OX1R antag-1: antagonists of human orexin 1 receptor (OX1R); Orexin/Hypocretin receptor type 1 (Homo sapiens), O43613; OX1R-expressing cells, FRET antagonist read-out; inhibition, % at 6.6 µM; actives 1.8% (n = 330,000); AID 485270, 2010; in the data active = inhibition mostly above about 38%, no sharp cut-off; inactive = mostly below about 40%;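 also: 0% = agonist challenge alone and 100% = reference antagonist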
TAAR1 ag: human TAAR1 agonists, primary screen, Fluo-8 calcium fluorescence, CHO RD-HGA16 cells; Trace amine-associated receptor 1 (Homo sapiens), Q96RJ0; vehicle wells 0%, saturating PEA agonist 100%; activation, % at 3 µM; actives 0.99% (n = 360,000);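 active = activation above the mean activation of all test compounds in the run plus 3 SD, cut at about 38% in these data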
Target sequence (Q96RJ0 whole entry, looked up): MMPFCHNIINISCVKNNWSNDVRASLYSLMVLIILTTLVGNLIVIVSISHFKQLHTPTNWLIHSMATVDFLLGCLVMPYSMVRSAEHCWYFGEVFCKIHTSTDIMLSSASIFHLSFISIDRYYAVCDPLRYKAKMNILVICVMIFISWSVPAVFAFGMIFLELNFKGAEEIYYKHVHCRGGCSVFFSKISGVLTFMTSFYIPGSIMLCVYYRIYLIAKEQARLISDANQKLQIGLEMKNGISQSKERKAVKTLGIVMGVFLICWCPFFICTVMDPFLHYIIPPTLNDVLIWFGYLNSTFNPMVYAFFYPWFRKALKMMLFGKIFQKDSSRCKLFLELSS
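Repeats: no replicates (n 1) | Material: CHO-derived RD-HGA16 cells with stable Gα16 and human TAAR1 | Technique: Kinetic Fluo-8 calcium fluorescence | Schedule: 17-24 h seeding, 75 min 37 °C dye, 30 min RT | Evaluation: % activation from peak over basal fluorescence ratio, DMSO-to-PEA scaled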
OX1R antag-2: OX1R (HCRTR1) antagonists, primary screen, fluorescence, CHO/OX1R cells, Fluo-8 calcium, orexin A. Orexin/Hypocretin receptor type 1 (Homo sapiens), O43613. Fluo-8 calcium fluorescence. inhibition, % at 5 µM. actives 0.43% (n = 330,000). AID 434989, 2010;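 active = inhibition above its plate's threshold, mean inhibition of all tested compounds on the plate plus 3 SD, cut at about 37% in these data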;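 also: 0% = orexin A challenge wells and 100% = SB-334867-A antagonist wells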
GPR7 antag: GPR7 receptor antagonists, primary screen, cell-based, fluorescence, single concentration | Neuropeptides B/W receptor type 1 (Homo sapiens), P48145 | GPR7-expressing cells, fluorescence antagonist assay | inhibition, % at 4.4 µM | actives 1.1% (n = 290,000) | AID 1861, 2009; in the data active = inhibition above about 16%, passing the limit was not always enough;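 also: cells stimulated with the agonist NPW; 0% = agonist with vehicle and 100% = vehicle without agonist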
Target sequence (P48145 whole entry, looked up): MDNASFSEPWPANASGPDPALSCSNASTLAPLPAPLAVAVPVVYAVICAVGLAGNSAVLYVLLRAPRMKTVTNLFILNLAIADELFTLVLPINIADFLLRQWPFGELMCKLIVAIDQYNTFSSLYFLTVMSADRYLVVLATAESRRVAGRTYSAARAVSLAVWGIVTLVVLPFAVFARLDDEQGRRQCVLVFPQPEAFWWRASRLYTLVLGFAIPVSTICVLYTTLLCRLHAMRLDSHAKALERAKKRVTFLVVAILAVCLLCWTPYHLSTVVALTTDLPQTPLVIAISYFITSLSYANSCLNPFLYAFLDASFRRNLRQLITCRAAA
CHO parental Ca: ATP-evoked calcium signal inhibitors, parental CHO, primary screen, counter-screen for OX1R antagonist project, cell-based, fluorescence, Fluo-8 calcium dye; AID 463079, 2010; actives 0.63% (n = 330,000); parental CHO-K1, ATP-induced calcium, Fluo-8 fluorescence; inhibition, % at 5.6 µM;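 active = inhibition above that plate's mean sample inhibition plus 3 SD, cut at about 26% in these data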;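 also: 0% = ATP-challenged DMSO wells and 100% = DMSO wells without ATP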
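Assay system: parental CHO cells; Read-out basis: percent inhibition of ATP-evoked calcium rise, normalized to controls; Benchmarks: ATP and no-ATP DMSO wells; Compound dosing: single nominal dose of 5.6 µM per compound; Signal: Fluo-8 calcium dye fluorescence; Also added: ATP as calcium-mobilizing challenge; Repeats: singlicate.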
TAAR1 antag: human TAAR1 antagonists, primary screen, Fluo-8 calcium fluorescence, CHO RD-HGA16 cells; antagonist; inhibition, % at 3 µM; actives 1.5% (n = 360,000);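 active = inhibition above a per-plate cutoff, the mean inhibition of test compounds on that plate plus 3 SD, cut at about 49% in these data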;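 also: 0% = DMSO plus EC80 beta-PEA response and 100% = DMSO alone without agonist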
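Assay system: CHO-derived RD-HGA16 cells stably expressing human TAAR1 plus Gα16. Timing: 140 s kinetic read after compound, 140 s after agonist. Technique: kinetic Fluo-8 calcium fluorescence measurement. Measure: % inhibition of agonist calcium response.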
TAAR1 ag conf: human TAAR1 agonists, retest of hits, confirmation, Fluo-8 calcium fluorescence, CHO RD-HGA16 cells. shares compounds with TAAR1 ag. actives 82% (n = 2,400). activation, % at 3 µM. scaled: DMSO 0%, maximal phenethylamine 100%;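 active = activation above a cutoff set at the run's mean compound activation plus 3 SD, cut at about 39% in these data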
Ga16 nonsel ag: nonselective calcium mobilization agonists, CHO-Ga16 cells, counter-screen for hTAAR1 agonist project, cell-based, fluorescence, CHO-Ga16 parental line | actives 50% (n = 2,400) | activation, % at 3 µM | shares compounds with TAAR1 ag | Fluo-8 calcium fluorescence; normalized to maximal ATP response, DMSO zero;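 active = activation above the run cutoff, the mean activation over all tested wells plus 3 SD, cut at about 12% in these data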;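 also: 0% = DMSO wells and 100% = maximal ATP response on the peak over basal ratio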
TAAR1 desensitize: TAAR1 desensitization by agonist hits, confirmation, counter-screen for TAAR1 agonist project, cell-based, fluorescence, tachyphylaxis; shares compounds with TAAR1 ag; CHO RD-HGA16 hTAAR1, Fluo-8 calcium, beta-PEA response inhibition; inhibition, % at 3 µM; actives 46% (n = 2,400); AID 651951, 2012;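 active = inhibition above the run cutoff, the mean inhibition of all test compounds plus 3 SD, cut at about 49% in these data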;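 also: beta-PEA stimulus applied at its EC80; loss of beta-PEA calcium signal after compound pretreatment read as receptor desensitization; 0% = DMSO with beta-PEA at EC80 and 100% = DMSO alone without agonist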
Ga16 antag count: inhibition of ATP-evoked calcium response in CHO-Ga16 cells, counter-screen for TAAR1 agonist project, cell-based, fluorescence. AID 651952, 2012. CHO-Ga16 ATP-induced calcium, Fluo-8 fluorescence. actives 39% (n = 2,400). inhibition, % at 3 µM. shares compounds with TAAR1 ag;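 active = inhibition above the plate's mean compound inhibition plus 3 SD, computed per plate, cut at about 22% in these data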;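 also: 0% = EC80 ATP with DMSO and 100% = DMSO wells without ATP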
* marks the source's active call; other numbers are inactive results; / = no result shown. A selection: hits, their analogues and other compounds. The true share with any hit is near 4.6%.

SMILES	OX1R antag-1	TAAR1 ag	OX1R antag-2	GPR7 antag	CHO parental Ca	TAAR1 antag	TAAR1 ag conf	Ga16 nonsel ag	TAAR1 desensitize	Ga16 antag count
CCSC1=NSC2=NC(=O)/C(=C\c3coc4ccccc4c3=O)C(=N)N12	43.8	252.2*	54.0*	10.4	59.0*	107.8*	204.4*	278.9*	102.9*	99.2*
O=c1[nH]c(CSc2ncn[nH]2)nc2ccccc12	2.8	42.4*	2.2	-9.7	-3.0	-22.7	37.1	2.0	15.7	5.8
COC(=O)[C@@]12C[C@@H](CC(=O)NCCC(C)C)C(=O)N(CCc3ccc(OC)c(OC)c3)C1=CCC(C)(C)C2	/	3.1	/	/	/	-6.9	/	/	/	/
CN(CC(=O)Nc1ccc(F)cc1)C(=O)CN1C(=O)NC(CCc2ccccc2)C1=O (stereo not drawn)	/	3.6	/	/	/	-1.2	/	/	/	/
CS(=O)(=O)c1ccc(Cl)c(NC(=O)c2ccc(-n3cncn3)c([N+](=O)[O-])c2)c1	/	2.3	/	/	/	-12.5	/	/	/	/
COc1ccc(CN2C(=O)C(C)Nc3ncnc(N4CCc5ccccc5C4)c32)cc1 (stereo not drawn)	/	53.0*	/	/	/	15.9	43.8*	0.8	-3.0	15.9
CC(C)(c1ccccc1)c1ccc(OCCCN2CCNCC2)cc1	20.4	50.3*	-0.2	-1.4	4.4	2.8	37.4	10.6	14.4	12.2
O=C(Nc1ccc(Cl)cc1)Nc1ccc(N2CCOCC2)cc1	12.2	66.1*	-2.7	-5.0	8.9	79.3*	48.5*	12.9*	49.3*	21.9*
O=C(c1cccnc1)N1CCc2ccccc21	5.1	4.9	-2.2	3.9	-9.2	12.2	/	/	/	/
COc1ccc(C(NC(=O)C2CCN(CCCOc3ccccc3)CC2)c2cccs2)cc1 (stereo not drawn)	/	9.6	/	/	/	-25.0	/	/	/	/
CCc1ccc(C(O)c2ncc(-c3ccc(Cl)cc3)[nH]2)cc1 (stereo not drawn)	/	4.2	/	/	/	-16.6	/	/	/	/
Cc1cc(N/N=C/c2ccccc2O)c2ccccc2n1	12.1	/	-24.5	0.2	-3.7	/	/	3.0	/	12.9
O=C(CSc1nnc(CNc2ccccc2)o1)N1CCc2ccccc21	19.8	74.1*	2.1	-15.8	12.5	75.0*	9.5	9.2	13.7	13.3
O=S1(=O)c2ccc(Br)cc2OC[C@H](c2ccccc2)N1Cc1ccccc1	/	1.4	/	/	/	-3.3	/	/	/	/
CC(=C1C(=O)c2ccccc2C1=O)N1CCc2ccccc2C1	20.0	/	2.0	-11.7	-23.6	/	/	1.1	/	0.5
Cc1ccc(-n2c(=O)cc(N3CCc4ccccc4C3)[nH]c2=O)cc1	4.5	87.2*	-8.6	-8.2	-3.7	2.8	4.0	0.2	8.6	5.7
COC(=O)c1cc2c(c3c4ccccc4n(S(=O)(=O)c4ccc(OC)cc4)c13)C(=O)N(Cc1ccc(N(C)C)cc1)C2	/	-1.5	/	/	/	-22.9	/	/	/	/
O=C(Cc1ccccc1)Nc1ccccc1N1CCN(c2ccccc2)CC1	13.4	5.2	-32.1	-0.1	-33.0	16.3	/	/	/	/
COc1ccnc(Oc2ccc(F)cc2)c1C(=O)N/C=N/OCc1ccccc1	18.5	9.7	2.7	9.4	-15.3	10.1	/	/	/	/
CCc1cc2c(NCCC(=O)O)nc(C)nc2s1	8.6	48.6*	-3.0	-14.5	-4.6	-7.1	103.7*	46.6*	12.6	-1.9
Cc1cc(C)c2c(=O)n(CC(=O)Nc3cccc(F)c3)sc2n1	17.4	70.4*	6.2	-13.6	22.1	72.0*	95.2*	54.0*	88.0*	60.4*
COc1ccc(C(=O)NCc2nnc(SCC(=O)N3CCc4ccccc43)o2)cc1OC	7.4	5.6	-16.9	-9.9	-14.7	8.5	/	/	/	/
CN(C)C(/C=C/Nc1ccc(C#N)cc1)=C(C#N)C#N	13.7	2.4	-1.3	3.2	-2.8	1.8	/	/	/	/
Cc1cccn2c(CNCCc3ccccn3)c(C(=O)N3CCOCC3)nc12	24.4	49.0*	-16.3	-8.1	-4.7	9.3	67.9*	4.8	41.3	17.9
CCCCCCCCN1C(=O)[C@H](CC(=O)NCC23CC4CC(CC(C4)C2)C3)C[C@@]2(C(=O)OCC)CCC=C12	/	2.4	/	/	/	-22.6	/	/	/	/
SMILES	OX1R antag-1	TAAR1 ag	OX1R antag-2	GPR7 antag	CHO parental Ca	TAAR1 antag	TAAR1 ag conf	Ga16 nonsel ag	TAAR1 desensitize	Ga16 antag count
O=C(Cc1ccc(-c2ccccc2)cc1)NC1CCCC1	32.5	59.0*	-8.8	-1.6	-4.4	-3.8	14.0	7.1	1.9	12.8
O=C1c2ccccc2C(=O)c2c1ccc1c(=O)n(-c3ccccc3)[nH]c21	22.8	-2.1	-17.5	-5.8	-6.0	2.0	/	/	/	/
CCCCC(=O)NC(=S)NNC(=O)CCc1ccccc1	14.0	64.3*	6.0	-6.1	-1.0	19.2	82.3*	61.8*	40.1	34.5*
COc1cc(/C=N/n2c(C)nnc2C)cc(OC)c1OC	-0.1	6.2	-1.5	-12.5	-14.3	-6.9	/	/	/	/
Cc1cc(C)nc(OC(C(=O)O)C(OCC(C)C)(c2ccccc2)c2ccccc2)n1 (stereo not drawn)	3.1	108.4*	-10.1	-24.8	-14.9	4.3	125.0*	74.4*	20.8	8.3
CC1CCc2sc(C(=O)OCC(=O)NCc3ccccc3)cc2C1 (stereo not drawn)	10.9	43.2*	-29.4	-14.5	1.3	38.7	-1.0	0.5	0.5	7.8
O=C(Oc1ccc(/C=N/NC(=O)c2ccccc2F)cc1)c1ccccc1	14.0	1.5	7.6	21.7	5.5	-9.9	/	/	/	/
Cc1cc(=O)[nH]c(SCC(=O)N2CCCC(C)C2)n1 (stereo not drawn)	9.3	75.4*	-6.2	-7.6	10.1	-10.1	38.7*	0.9	-8.1	2.3
